Data published in PubChem BioAssay.
The source made the active and inactive calls.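 How the source made its calls, unless noted: active means viability at or under a set limit in both replicates, limit being median viability minus 3 SD (cut at about 48% in these data, passing the limit was not always enough); inconclusive means at or under the limit in just one replicate; inactive means at or above the limit in both replicates.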

What was measured:
[1] = Her2 expression decrease, cell viability multiplex – SKBR3 breast tumor cells, AlphaScreen, ATP viability, primary screen (AID 461;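 active means Her2 level under about 52% in both replicate screens, with viability over 70% of control, limit read from the data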;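 on Her2 level: lower value means less Her2 protein in the cells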;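 on viability: percent of carrier control wells set as 100% viability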); settings: SKBR3 Her2 protein level, 18-24 h, measured here: SKBR3 viability, ATP luminescence, at 10 µM
[2] = biological target: Receptor tyrosine-protein kinase erbB-2 (Homo sapiens) (UniProt P04626); assay: as above; settings: 18-24 h, at 10 µM, stronger effect = lower value
Sequence of Receptor tyrosine-protein kinase erbB-2 (Homo sapiens) (P04626 whole entry, looked up): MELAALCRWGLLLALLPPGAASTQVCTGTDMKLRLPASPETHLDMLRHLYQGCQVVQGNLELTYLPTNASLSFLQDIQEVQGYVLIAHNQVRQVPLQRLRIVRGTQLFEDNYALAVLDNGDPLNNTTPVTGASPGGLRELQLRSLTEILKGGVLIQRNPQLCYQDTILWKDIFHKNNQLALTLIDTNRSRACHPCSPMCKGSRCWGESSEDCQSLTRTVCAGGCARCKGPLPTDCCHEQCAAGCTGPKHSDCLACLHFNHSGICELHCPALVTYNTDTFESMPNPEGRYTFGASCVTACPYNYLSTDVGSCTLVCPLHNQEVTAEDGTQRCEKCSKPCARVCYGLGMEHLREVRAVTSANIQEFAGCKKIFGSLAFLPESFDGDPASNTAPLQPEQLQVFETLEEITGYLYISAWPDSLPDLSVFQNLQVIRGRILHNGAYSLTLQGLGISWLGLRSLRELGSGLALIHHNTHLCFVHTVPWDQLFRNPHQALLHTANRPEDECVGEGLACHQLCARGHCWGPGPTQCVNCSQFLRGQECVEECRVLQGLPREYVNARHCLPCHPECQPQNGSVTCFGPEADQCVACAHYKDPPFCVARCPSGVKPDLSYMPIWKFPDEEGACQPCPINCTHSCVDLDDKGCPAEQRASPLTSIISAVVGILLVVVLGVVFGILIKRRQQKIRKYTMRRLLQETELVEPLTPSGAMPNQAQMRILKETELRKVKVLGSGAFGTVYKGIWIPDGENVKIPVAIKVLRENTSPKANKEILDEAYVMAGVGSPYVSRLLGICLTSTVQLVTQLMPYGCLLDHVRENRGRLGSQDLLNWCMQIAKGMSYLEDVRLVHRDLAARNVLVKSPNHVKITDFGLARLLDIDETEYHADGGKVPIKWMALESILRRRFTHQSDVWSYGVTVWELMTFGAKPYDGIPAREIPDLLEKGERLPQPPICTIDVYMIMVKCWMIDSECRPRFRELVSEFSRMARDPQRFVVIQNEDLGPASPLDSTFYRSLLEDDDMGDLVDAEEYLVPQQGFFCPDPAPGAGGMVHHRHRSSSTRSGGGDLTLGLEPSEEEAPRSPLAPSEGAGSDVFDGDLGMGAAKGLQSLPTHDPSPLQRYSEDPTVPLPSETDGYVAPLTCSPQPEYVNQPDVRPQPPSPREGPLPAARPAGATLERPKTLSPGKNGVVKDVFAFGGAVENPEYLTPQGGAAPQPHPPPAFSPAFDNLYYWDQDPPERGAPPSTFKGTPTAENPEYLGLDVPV

[3] = reduced viability of SK-BR-3 breast cancer cells – cell-based, 24 h, human, pilot screen (AID 572;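 active means viability at or below 10% of carrier control in both of two separate runs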;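 further: compound exposure lasted between 18 and 24 h rather than exactly 24 h; 100% = carrier-treated control wells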); settings: SK-BR-3 viability, CellTiter-Glo luminescence, at 10 µM, stronger effect = lower value
[4] = HUVEC growth inhibition – cell-based, human, primary screen (AID 575;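 active means viability at or below 30% in both replicate assays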;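 further: 100% = median of untreated cell wells with 0.1% DMSO on each plate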); settings: HUVEC proliferation, CellTiter-Glo luminescence, 72 h; at 10 µM; stronger effect = lower value
Procedure, shortened: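 Test system – primary HUVEC, no more than 12 passages · Dosing – one dose, 10 µM final, 0.1% DMSO · Times – 72 h treatment at 37 °C · Measured by – ATP-based CellTiter-Glo luminescent read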

[5] = H69AR cell proliferation blockers – human, duplicate replicates, primary screen (AID 580); settings: H69AR lung tumor cells viability, ATP luminescence, 72 h; at 10 µM; stronger effect = lower value;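 further: 100% = mean luminescence of untreated wells and 0% = no signal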
[6] = MRP1 drug-resistance reversers in H69AR cells – cell-based, doxorubicin co-treatment, pilot screen (AID 601;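 active means viability loss from added drug above about 55%, and viability with drug at most 40%, in both replicates, limit read from the data, passing the limit was not always enough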); settings: CellTiter-Glo, 72 h, at 10 µM; for differential viability (reversal): stronger effect = higher value
[7] = yeast transport mutant growth inhibition pilot in 384-well plates, post-Golgi transport modulator project (AID 636; in the data active means inhibition above about 31%); settings: absorbance 615 nm, about 18 h, stronger effect = higher value
[8] = growth suppression of yeast trafficking mutant, preliminary HTS, modulators of trafficking downstream of Golgi apparatus project, 1536-format plate, OD 615 nm (AID 637; in the data active means inhibition above about 30%); settings: yeast transport mutant growth, absorbance 615 nm, 18 h; stronger effect = higher value
[9] = H69AR cells + 2 uM doxorubicin, measured here: viability with 2 uM doxorubicin, stronger effect = lower value
[10] = H69AR cells, compound alone cytotoxicity

SMILES | viability [1] | Her2 level [2] | viability [3] | viability [4] | viability [5] | differential viability (reversal) ([6]; H69AR cells + 2 uM doxorubicin) | viability [6, 9] | viability [6, 10] | inhibition [7] | inhibition [8]
CC(C)C1N=C2c3ccccc3N=C(SCc3cc(=O)n4ccccc4n3)N2C1=O (stereo not given) | 89% | 135% (inactive) | 89% (inactive) | 97.6% (inactive) | 80.1% (inactive) | -20.5% (inactive) | 101% | 80.1% | 2.24% (inactive) | -3.67% (inactive)
O=C(O)C1CC=CCC1C(=O)Nc1ccc(S(=O)(=O)N2CCCc3ccccc32)cc1 (stereo not given) | 85.5% | 88% (inactive) | 85.5% (inactive) | 64.4% (inactive) | 98.7% (inactive) | 4.55% (inactive) | 94.1% | 98.7% | -3.73% (inactive) | 0% (inactive)
Cc1nc(C)c(C(=O)Nc2ccc(C)c(F)c2)o1 | 92% | 80% (inactive) | 92% (inactive) | 117% (inactive) | 94.8% (inactive) | 15.5% (inactive) | 79.3% | 94.8% | -5.54% (inactive) | 1% (inactive)
CCNC(=O)N(C)c1nncnc1C(=O)NC | 85% | 88% (inactive) | 85% (inactive) | 89.8% (inactive) | 95.8% (inactive) | 6.2% (inactive) | 89.6% | 95.8% | -3.6% (inactive) | 5.57% (inactive)
O=c1[nH]c2ccccc2nc1NCCN1CCOCC1 | 97.5% | 87.5% (inactive) | 97.5% (inactive) | 114% (inactive) | 97.1% (inactive) | 7.97% (inactive) | 89.1% | 97.1% | -0.79% (inactive) | 3.93% (inactive)
COc1ccccc1NC(=O)CSc1nnnn1-c1ccc2c(c1)OCO2 | 92% | 84% (inactive) | 92% (inactive) | 98.7% (inactive) | 90.9% (inactive) | 15.1% (inactive) | 75.8% | 90.9% | -4.11% (inactive) | 0% (inactive)
O=C(c1ccc2ccccc2n1)N1CCN(c2ccccc2)CC1 | 88.5% | 86% (inactive) | 88.5% (inactive) | 100% (inactive) | 112% (inactive) | 13.8% (inactive) | 98.6% | 112% | -4.19% (inactive) | -3.61% (inactive)
O=C(O)C1CCCCC1C(=O)NCCc1ccccc1 (stereo not given) | 87.5% | 104% (inactive) | 87.5% (inactive) | 103% (inactive) | 99.2% (inactive) | 7.15% (inactive) | 92% | 99.2% | 0.55% (inactive) | 10.3% (inactive)
CC(C(=O)N1CCOCC1)N1c2cccc3cccc(c23)S1(=O)=O (stereo not given) | 101% | 91.5% (inactive) | 101% (inactive) | 100% (inactive) | 93.5% (inactive) | 0.905% (inactive) | 92.6% | 93.5% | -2.76% (inactive) | 5.57% (inactive)
CCN(CC)c1ccc(-c2c(C#N)c(N)nc(OC)c2C#N)cc1 | 75.5% | 88.5% (inactive) | 75.5% (inactive) | 81.3% (inactive) | 79.4% (inactive) | -4.16% (inactive) | 83.5% | 79.4% | -1.17% (inactive) | -8.36% (inactive)
COc1ccc2nc(NC(=O)C(NS(=O)(=O)c3cccs3)C(C)C)sc2c1 (stereo not given) | 90.5% | 77% (inactive) | 90.5% (inactive) | 70.7% (inactive) | 92.7% (inactive) | 5.86% (inactive) | 86.9% | 92.7% | -2.5% (inactive) | -5.64% (inactive)
O=C1CCCC(O)=C1C=Nc1ccc2c(c1)oc1ccccc12 | 102% | 101% (inactive) | 102% (inactive) | 63.7% (inactive) | 88.7% (inactive) | -11.3% (inactive) | 100% | 88.7% | -5.87% (inactive) | 1.11% (inactive)
CCOC(=O)CSc1cn2c(n1)CCC2 | 99.5% | 103% (inactive) | 99.5% (inactive) | 92% (inactive) | 92.4% (inactive) | -2.28% (inactive) | 94.7% | 92.4% | -0.79% (inactive) | -8.87% (inactive)
CCN1CCN(Cc2ccc(NC(=O)Nc3ccc(SC)cc3)cc2)CC1 | 97.5% | 82.5% (inactive) | 97.5% (inactive) | 62% (inactive) | 98.4% (inactive) | 18.2% (inactive) | 80.1% | 98.4% | -4.93% (inactive) | 1.94% (inactive)
O=C(Nc1cc(Cl)ccc1Cl)c1noc2c1CCCC2 | 87.5% | 90.5% (inactive) | 87.5% (inactive) | 63.5% (inactive) | 83.5% (inactive) | -3.4% (inactive) | 86.9% | 83.5% | -0.51% (inactive) | -5.5% (inactive)
CC(=O)NCCn1ccc2ccccc21 | 117% | 106% (inactive) | 117% (inactive) | 96.4% (inactive) | 91.7% (inactive) | -3.84% (inactive) | 95.5% | 91.7% | -4.13% (inactive) | 3.93% (inactive)

SMILES | viability [1] | Her2 level [2] | viability [3] | viability [4] | viability [5] | differential viability (reversal) ([6]; H69AR cells + 2 uM doxorubicin) | viability [6, 9] | viability [6, 10] | inhibition [7] | inhibition [8]
O=C(COc1ccccc1F)NC1CC1 | 94.5% | 88.5% (inactive) | 94.5% (inactive) | 88.7% (inactive) | 107% (inactive) | 11.7% (inactive) | 95% | 107% | -6.58% (inactive) | -2.5% (inactive)
Cc1nnc(SCc2ccccc2)n1N | 104% | 98% (inactive) | 104% (inactive) | 103% (inactive) | 99.6% (inactive) | 0.72% (inactive) | 98.9% | 99.6% | -0.67% (inactive) | -5.32% (inactive)
CCOC(=O)C1CCN(c2nc3ccccc3nc2C(C#N)C(=O)OCCOC)CC1 (stereo not given) | 97% | 98% (inactive) | 97% (inactive) | 78.3% (inactive) | 79.4% (inactive) | 27.7% (inactive) | 51.7% | 79.4% | -6.71% (inactive) | 0.16% (inactive)
O=C(O)c1[nH]nc2c1COc1ccccc1-2 | 93.5% | 92% (inactive) | 93.5% (inactive) | 109% (inactive) | 100% (inactive) | 7.14% (inactive) | 93.3% | 100% | -0.92% (inactive) | 2.95% (inactive)
C=CCOc1ccc(/C(O)=C2\C(=O)C(=O)N(CCOC)C2c2cccnc2)cc1 (stereo not given) | 99% | 94.5% (inactive) | 99% (inactive) | 107% (inactive) | 103% (inactive) | 14.8% (inactive) | 88.4% | 103% | -6.89% (inactive) | 1.17% (inactive)
CCn1c(Cc2ccc(OC)cc2)nnc1SCC(=O)Nc1cccc(C(=O)OC)c1 | 89.5% | 86.5% (inactive) | 89.5% (inactive) | 85.8% (inactive) | 103% (inactive) | 7.12% (inactive) | 95.7% | 103% | -1.45% (inactive) | -2.86% (inactive)
NC1=NC(c2ccc(Br)cc2)n2c(nc3ccccc32)N1 (stereo not given) | 90% | 82% (inactive) | 90% (inactive) | 75.5% (inactive) | 81.4% (inactive) | 4.81% (inactive) | 76.6% | 81.4% | -5.13% (inactive) | -6% (inactive)
CCOC(=O)N1CCN(S(=O)(=O)c2ccc(F)c(C(=O)Nc3cc(C)cc(C)c3)c2)CC1 | 76% | 112% (inactive) | 76% (inactive) | 78.6% (inactive) | 83.3% (inactive) | 1.41% (inactive) | 81.9% | 83.3% | -2.11% (inactive) | -11.8% (inactive)
Nn1c(SCC(=O)Nc2ccc(Oc3ccccc3)cc2)nnc1C1CC1 | 98.5% | 100% (inactive) | 98.5% (inactive) | 69.1% (inactive) | 75.7% (inactive) | -9.75% (inactive) | 85.4% | 75.7% | -5.6% (inactive) | -12.1% (inactive)
CCCCn1c(SCC(=O)Nc2cc(C)on2)nnc1-c1cccnc1 | 96.5% | 111% (inactive) | 96.5% (inactive) | 87.8% (inactive) | 104% (inactive) | -2.12% (inactive) | 106% | 104% | -0.67% (inactive) | 11% (inactive)
CCOC(=O)c1cnn(-c2cc(C)nc3c(-c4ccccc4)c(C)nn23)c1N | 120% | 89% (inactive) | 120% (inactive) | 84.2% (inactive) | 89.4% (inactive) | 15.7% (inactive) | 73.7% | 89.4% | -3.77% (inactive) | -5.56% (inactive)
CC1CCCN(C(=O)c2cc(F)c(F)cc2Cl)C1 (stereo not given) | 99% | 95.5% (inactive) | 99% (inactive) | 104% (inactive) | 89.2% (inactive) | -4.92% (inactive) | 94.1% | 89.2% | -4.93% (inactive) | -3.77% (inactive)
CCc1nnc(NC(=O)c2cc3c(s2)CCCCC3)s1 | 92.5% | 108% (inactive) | 92.5% (inactive) | 90.5% (inactive) | 76.1% (inactive) | -2.58% (inactive) | 78.7% | 76.1% | -1.17% (inactive) | -3.44% (inactive)
Cc1c(C(=O)OC2CCCCC2)[nH]c2c1C(=O)CC(C)(C)C2 | 82.5% | 116% (inactive) | 82.5% (inactive) | 48.8% (inactive) | 78.8% (inactive) | -3.71% (inactive) | 82.5% | 78.8% | -3.55% (inactive) | -17.5% (inactive)
O=C(CSCc1cnn(-c2ccccc2)c1-n1cccc1)NCC1CCCO1 (stereo not given) | 97.5% | 85% (inactive) | 97.5% (inactive) | 94.1% (inactive) | 93.7% (inactive) | -10.7% (inactive) | 104% | 93.7% | -4.59% (inactive) | -2.7% (inactive)
O=C(c1ccc(Cl)cc1)N1CCCCC(Sc2nnc(-c3ccc4c(c3)OCO4)o2)C1=O (stereo not given) | 118% | 76% (inactive) | 118% (inactive) | 62% (inactive) | 88.5% (inactive) | -3.4% (inactive) | 91.9% | 88.5% | -6.49% (inactive) | 5.56% (inactive)
